According to publication PMC11421684 (Food and chemical toxicology : an international journal …, 2014):
Read-outs that look alike come from different tables or passages of the source.

Legend:
[1] = Weight gains, feed and water consumption of gavaged rats; format: in vivo, rat
Method in brief: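 Rats were housed singly at 18–26 °C, 40–70% RH and 12 h light/dark, with feed and water ad libitum. They were gavaged for 10 days from GD10 with vehicle (1% CMC-Na) or 1000 mg/kg BW/day test compound. Fluid intake was measured every 3 days and feed every 7 days. For dams, adjusted gain = GD20 body weight minus gravid uterus weight and GD10 weight.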

[2] = Body weight and organ weights standardized to body weight; format: in vivo, rat; conditions: 1000 mg/kg BW/day; for Paired kidney weight standardized to body weight (% ± SEM): group mean
pregnant rats [3] = experiment: Reproductive indices at necropsy; format: in vivo, rat; conditions: dams
Method in brief: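 Time-pregnant rats were gavaged daily for 10 days from GD10 with 1% CMC-Na or 1000 mg/kg BW/day test compound. At necropsy the gravid uterus was removed whole and weighed, and corpora lutea, implants, and early and late deaths were recorded. Groups were compared against both control and the other triazine group.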

fetuses = experiment: Fetal data; format: in vivo, rat; conditions: dams, 1000 mg/kg BW/day, GD20
Method in brief: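 Dams were dosed by gavage (1000 mg/kg BW/day or 1% CMC-Na vehicle) for 10 days from GD10. At GD20 necropsy, the gravid uterus was removed whole and weighed. Each viable fetus was recorded for uterine position, sex, weight, crown-rump length and external abnormalities. Runts were defined as below 70% of the control litter average weight by gender.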

kidney = experiment: Kidney wet-mount analysis for renal crystals; format: in vivo, rat
Method in brief: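 After 10 days of gavage at 1000 mg/kg BW/day, a thin fresh renal slice spanning cortex and medulla was weighed. It was compressed between two slides with a coverslip and examined fresh by light microscopy. Crystals were ranked on a subjective 0–5 scale; some views used polarised light.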

[4] = Serum chemistry, renal function; format: in vivo, rat; conditions: for Blood urea nitrogen (mean ± SEM) / Creatinine (mean ± SEM) / Uric acid (mean ± SEM): serum
Method in brief: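 Serum was taken from pregnant and non-pregnant rats after 10 days of gavage with vehicle or 1000 mg/kg BW/day test compound. Samples were brought to room temperature. BUN, creatinine and uric acid were measured on a benchtop veterinary chemistry analyser. Results were compared with control and the other treated group.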

[5] = Serum triazine analysis by LC-MS/MS; format: in vivo; conditions: pregnant female rats, individual rat; label = dose group; LOD 0.4 μg/mL
Method in brief: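 Serum was collected from each rat after 10 daily gavages of 1000 mg/kg BW/day test compound or vehicle. Melamine and cyanuric acid were quantified by a previously published LC-MS/MS method, validated with pre-spiked serum samples at several fortification levels. Natural-log serum concentrations were compared between pregnant and non-pregnant rats by two-sided t-test (p ≤ 0.05).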

[6] = Amniotic fluid triazine analysis by LC-MS/MS; format: in vivo, rat; conditions: pregnant female rats, pooled by dam; label = dose group; LOD 0.4 μg/mL
Method in brief: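 Amniotic fluid came from GD20 dams gavaged for 10 days with vehicle or 1000 mg/kg BW/day test compound. Melamine and cyanuric acid were measured by a previously published LC-MS/MS method, validated with pre-spiked amniotic fluid. Serum-to-amniotic fluid Pearson correlations were run only on rats with both samples (p ≤ 0.05).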

[7] = Formalin, ethanol and freezing effects on renal crystals; set-up: species or system rat
Method in brief: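 Fresh kidney wet-mounts with crystal rank 4–5 were flooded with 10% neutral buffered formalin and photographed repeatedly. Times were 0, 1, 2, 3 and 24 h for melamine-exposed kidney and 0, 10, 20, 30 min and 1 h for cyanuric acid-exposed kidney. Sections in 100% ethanol were checked daily for up to 6 days. Frozen tissue, either freeze–thawed or held at −70 °C, was cut into 6 μm cryosections, unstained or unfixed H&E.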

kidney and bladder = experiment: Histopathology of kidney and bladder; format: in vivo, rat
rats = experiment: Clinical observations and survival; format: in vivo, rat; conditions: 1000 mg/kg BW/day
Method in brief: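 Female rats, time-pregnant or non-pregnant, were weight-stratified and randomised from GD10. They were gavaged each morning for 10 days with 1% CMC-Na vehicle or 1000 mg/kg BW/day test compound at 1 mL/100 g (n = 11/group; pregnant high-triazine group n = 13). Observations were made at least twice on day 1, then at least daily, covering skin, fur, eyes, mucosa, autonomic/CNS signs and behaviour. Animals removed early were counted as deaths.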

[8] = oral, female rats; ref Jacob et al., 2012; cited from earlier work
ABCB1 = conditions: MDCK cells; ref Partanen et al. (2012); cited from earlier work
ABCC2 = conditions: MDCK cells; ref Partanen et al. (2012); cited from earlier work
ABCG2 = conditions: MDCK cells; ref Partanen et al. (2012); cited from earlier work
[9] = pregnant rats, ref Jingbin et al. (2010), cited from earlier work
pregnant rats [10] = conditions: F344 rats, MEL in feed; ref Melnick et al. (1984); cited from earlier work
[11] = not pregnant rats, 1000 mg/kg BW/day
[12] = pregnant rats, 1000 mg/kg BW/day
[13] = 1000 mg/kg BW/day, necropsy GD20
[14] = kidney, H&E, pregnant and non-pregnant

**Q.** Which results are given for `Nc1nc(N)nc(N)n1` [MEL, melamine]?
**A.** Total feed consumption (g ± SEM) [1, 11]: 112.3 ± 9.2^^ g; Total water consumption (g ± SEM) [1, 11]: 295.1 ± 21.9 g; Total bw gain (g ± SEM) ([1]; not pregnant rats, 1000 mg/kg BW/day gavage 10 days, brackets indicate negative): (9.1) ± 6.5^^ g; Total feed consumption (g ± SEM) [1, 12]: 122.2 ± 11.0^^ g; Total water consumption (g ± SEM) [1, 12]: 391.8 ± 43.6 g; Total bw gain (g ± SEM) ([1]; pregnant rats, 1000 mg/kg BW/day gavage GD10-20): 5.7 ± 14.9^^ g; Adjusted weight gain (g ± SEM) ([1]; pregnant rats, GD20 body weight minus gravid uterus weight and GD10 weight, brackets indicate negative, 1000 mg/kg BW/day): (32.0) ± 14.6^^ g; GD20 Body weight (g ± SEM) ([2]; not pregnant rats): 211.3 ± 6.3 g; Heart weight standardized to body weight (% ± SEM) ([2]; not pregnant rats): 0.43 ± 0.02 %; Left kidney weight standardized to body weight (% ± SEM) ([2]; not pregnant rats): 0.65 ± 0.06%; Liver weight standardized to body weight (% ± SEM) ([2]; not pregnant rats): 3.70 ± 0.14%; Right kidney weight standardized to body weight (% ± SEM) ([2]; not pregnant rats): 0.68 ± 0.08^^ %; Spleen weight standardized to body weight (% ± SEM) ([2]; not pregnant rats): 0.26 ± 0.02%; Paired kidney weight standardized to body weight (% ± SEM) ([2]; not pregnant rats): 1.33 ± 0.13^^ %; GD20 Body weight (g ± SEM) ([2]; pregnant rats): 247.6 ± 11.5 g; Heart weight standardized to body weight (% ± SEM) ([2]; pregnant rats): 0.37 ± 0.03^^ %; Left kidney weight standardized to body weight (% ± SEM) ([2]; pregnant rats): 0.52 ± 0.05%; Liver weight standardized to body weight (% ± SEM) ([2]; pregnant rats): 3.64 ± 0.08%; Right kidney weight standardized to body weight (% ± SEM) ([2]; pregnant rats): 0.56 ± 0.05^^ %; Spleen weight standardized to body weight (% ± SEM) ([2]; pregnant rats): 0.16 ± 0.03%; Paired kidney weight standardized to body weight (% ± SEM) ([2]; pregnant rats): 1.09 ± 0.10^^ %; No. corpea lutea (mean ± SEM) (pregnant rats [3]; 1000 mg/kg BW/day gavage GD10-20, necropsy GD20): 15.1 ± 0.4; Early and late deaths (mean% of implants ± SEM) (pregnant rats [3]; [13]): 60.3 ± 14.2^^ % of implants; Early deaths (mean% of implants ± SEM) (pregnant rats [3]; [13]): 28.8 ± 12.5^@ % of implants; Implant efficiency (mean% ± SEM) (pregnant rats [3]; [13]): 88.0 ± 3.6%; Late deaths (mean% of implants ± SEM) (pregnant rats [3]; [13]): 31.6 ± 13.1 % of implants; No. fetuses alive (mean ± SEM) (pregnant rats [3]; [13]): 5.5 ± 2.0; No. implants (mean ± SEM) (pregnant rats [3]; [13]): 13.3 ± 0.6; Percent alive both genders (mean% ± SEM) (pregnant rats [3]; [13]): 39.7 ± 14.2%; Percent live females (mean% ± SEM) (pregnant rats [3]; [13]): 40.7 ± 3.8%; Average crown rump length (mean cm ± SEM) (fetuses): 3.62 ± 0.23^^ cm; Average fetal body weight (g ± SEM) (fetuses): 2.85 ± 0.48^^ g; Litter size (mean ± SEM) (fetuses): 5.5 ± 2.0^^; Number of rats with non-pigmented pyramidal uroliths adjacent to the papilla (kidney; 1000 mg/kg BW/day): 4; Treated rats that developed renal crystals (percent) (kidney; pregnant and non-pregnant combined, MEL n = 24, CYA n = 22, wet-mount): 96%; Number of treated rats that developed renal crystals (kidney; pregnant and non-pregnant combined, MEL of 24, CYA of 22, wet-mount): 23; Effect on uric acid serum levels versus control rats ([4]; 1000 mg/kg BW/day): did not appear to have an effect; Blood urea nitrogen (mean ± SEM) [4, 11]: 62.45 ± 17.32^^ mg/dL; Creatinine (mean ± SEM) [4, 11]: 1.28 ± 0.27^^ mg/dL; Uric acid (mean ± SEM) [4, 11]: 4.18 ± 0.29 mg/dL; Mean creatinine of all treated rats ([4]; pregnant and non-pregnant pooled): 1.4 mg/dL; Mean BUN of all treated rats ([4]; pregnant and non-pregnant pooled, all but one had crystals): 69 mg/dL; BUN and creatinine levels, elevation over control and CYA group levels ([4]; pregnant and non-pregnant rats): 2–4 times; Blood urea nitrogen (mean ± SEM) [4, 12]: 78.25 ± 18.41^^ mg/dL; Creatinine (mean ± SEM) [4, 12]: 1.45 ± 0.22^^ mg/dL; Uric acid (mean ± SEM) [4, 12]: 3.45 ± 0.12 mg/dL; CYA concentration, Serum [5]: <LOD; CYA concentration, Amniotic Fluid [6]: <LOD; Stability of crystals to freeze–thaw cycles ([7]; frozen kidney tissue, CYA stable if held at −70 °C): able to withstand freeze–thaw cycles; Period over which crystals progressively dissolve in 100% ethanol ([7]; kidney wet-mount sections): 6 days; Time within which crystal presence was greatly reduced in formalin ([7]; kidney wet-mount sections): ≤ 2 h; Number of rats with epithelial necrosis in the bladder (kidney and bladder; MEL: pregnant rats, minimal to marked, CYA: 1 pregnant, 2 non-pregnant, mild): 3; Rats with tubular dilation (kidney and bladder; [14]): 92%; Rats with tubular necrosis (kidney and bladder; [14]): 100%; Animals removed from the study early (rats; non-pregnant rats (n = 11)): 1; Maternal health during 10 day dosing period (rats; pregnant and non-pregnant rats): lost condition; Animals removed from the study early (rats; pregnant rats (n = 13)): 7; Area under the curve (AUC) [8]: 1992 ng·h/mL; Half-life [8]: 1.92 h; Substrate for ABC transporter ABCB1 (ABCB1): not a substrate; Substrate for ABC transporter ABCC2 (ABCC2): not a substrate; Substrate for ABC transporter ABCG2 (ABCG2): not a substrate; Detection of melamine in amniotic fluid ([9]; 40 mg/kg BW GD13 to GD20): did not detect; Detection of melamine in amniotic fluid ([9]; 400 mg/kg BW): detected; Amniotic fluid concentration as percent of maternal serum [9]: approximately 17%; Microscopically-observed pathology in the ovaries or uteri (pregnant rats [10]): did not report any microscopically-observed pathology
